This is an account of results in ChEMBL document CHEMBL1123091, “Synthesis and antiviral evaluation of nucleosides of 5-methylimidazole-4-carboxamide” (J Med Chem, 1985).

Data set [1] relates to Vesicular stomatitis virus. As to the kind of experiment: Compound was tested for antiviral activity in HeLa Cell cultures, against vesicular stomatitis virus (VSV), cytopathic effect induced by the virus (CPE). It counts as functional. The gist of the method:
(§1)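 HeLa cells grown to confluency in petri dishes, then infected (or mock-infected) with VSV at 0.01 PFU/cell. Test compound added at a range of concentrations.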

A short description of data set [2]: Compound was tested for antiviral activity in HeLa Cell cultures, against herpes simplex virus type 1 (HSV-1). As to conditions: human alphaherpesvirus 1, HeLa cell cultures; read-out: Tox50. It counts as organism-based. The gist of the method: (§2)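 HeLa cells grown to confluency in petri dishes, then infected (or mock-infected) with HSV-1 at 0.5 PFU/cell. Test compound added at a range of concentrations.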

A short description of data set [3]: Compound was tested for antiviral activity in HeLa Cell cultures, against vesicular stomatitis virus (VSV). The data set is classed as ADME, organism-based. Conditions: read-out: Tox50. The gist of the method:
as §1

Data set [4] concerns Human alphaherpesvirus 1. As to the kind of experiment: Compound was tested for antiviral activity in HeLa Cell cultures, against herpes simplex virus type 1 (HSV-1), cytopathic effect induced by the virus (CPE). It counts as functional. The gist of the method:
as §2
Background: Cytopathic effects are the visible damage that an infection or toxin causes in cultured cells.

Data set [5] in a line: Compound was tested for antiviral activity in HeLa Cell cultures against herpes simplex virus type 1 (HSV-1). It counts as organism-based. Conditions: human alphaherpesvirus 1, HeLa cell cultures; read-out: Tox50. The gist of the method:
as §2

The nature of data set [6]: Compound was tested for antiviral activity in HeLa Cell cultures against vesicular stomatitis virus (VSV). The data set is classed as ADME, organism-based. Conditions: read-out: Tox50. The gist of the method: as §1
Data set [7] concerns Human alphaherpesvirus 1. Put plainly: Compound was tested for antiviral activity in HeLa Cell cultures, against herpes simplex virus type 1 (HSV-1) expressed as cytopathic effect induced by the virus (CPE). The data set is classed as functional. The gist of the method:
as §2

Data set [8] relates to Vesicular stomatitis virus. As to the kind of experiment: Compound was tested for antiviral activity in HeLa Cell cultures, against vesicular stomatitis virus (VSV) expressed as cytopathic effect induced by the virus (CPE). The data set is classed as functional. The gist of the method:
as §1

Converted amounts (≈) assume the structure as drawn.

Regarding `Cc1c(C(N)=O)ncn1[C@@H]1C[C@H](O)[C@@H](CO)O1`, the values for the CPE50 (in data set [1]; in the data set with Human alphaherpesvirus 1 [4]) were 150 µg/mL and more than 200 µg/mL, respectively. The CC50 was more than 200 µg/mL in data set [2] and more than 400 µg/mL in data set [3].

Regarding `Cc1c(C(N)=O)ncn1[C@H]1C[C@H](O)[C@@H](CO)O1`, the CC50 in data set [5] was 300 µg/mL (≈ 1240 µM); in data set [6], more than 400 µg/mL. Also, the CPE50 (in the data set with Human alphaherpesvirus 1 [7]; in data set [8]) was 150 µg/mL in each case.

On to `Cc1[nH]cnc1C(N)=O`, for which the CC50 in data set [2] is more than 200 µg/mL. In the data set on Human alphaherpesvirus 1 [4], this compound yielded a CPE50 of more than 200 µg/mL.

As to `Cc1c(C(N)=O)ncn1COCCO`, the CPE50 in data set [1] is 180 µg/mL; with Human alphaherpesvirus 1 [4] it was more than 200 µg/mL. The CC50 in data set [2] and in data set [3] was more than 200 µg/mL throughout.

As to `Cc1c(C(N)=O)ncn1C1O[C@H](CO)[C@@H](O)[C@H]1O` (some centres not stated), the CPE50 in data set [1] is 125 µg/mL; in the data set with Human alphaherpesvirus 1 [4], 75 µg/mL. Besides, the CC50 in data set [2] and in data set [3] was more than 400 µg/mL each time.

For `NC(=O)c1ncn([C@@H]2O[C@H](CO)[C@@H](O)[C@H]2O)n1` [RIBAVIRIN], the CPE50 in data set [1] was 15 µg/mL; in the data set with Human alphaherpesvirus 1 [4] it was 75 µg/mL. In addition, the CC50 in data set [2] and in data set [3] was 400 µg/mL (≈ 1640 µM) each time.
